{"source": "ChEMBL document CHEMBL1157830", "about": "“Terpenoids and a flavonoid glycoside from Acacia pennata leaves as hedgehog/GLI-mediated transcriptional inhibitors” (J Nat Prod, 2010)", "key": {"PANC-1 [1]": {"system": "PANC-1", "test": "Inhibition of Hh/GLI1-mediated PTCH mRNA expression in human PANC1 cells at 0.4 uM after 24 hrs by RT-PCR", "format": "cell-based", "procedure,_shortened": "(§1)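 PANC1 cells treated, with untreated cells as control. Ptch mRNA was reverse transcribed with a two-step qRT-PCR kit and quantified by real-time PCR: 50 °C for 2 min, 95 °C for 2 min, then 40 cycles of 95 °C for 15 s and 60 °C for 30 s. Expression was compared with the untreated control.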"}, "PANC-1 [2]": {"system": "PANC-1", "test": "Inhibition of Hh/GLI1-mediated PTCH mRNA expression in human PANC1 cells at 0.2 uM after 24 hrs by RT-PCR", "format": "cell-based", "procedure,_shortened": "as §1"}, "[3]": {"test": "Inhibition of Hh/GLI1-mediated transcription in human HaCaT cells expressing T-Rex system by luciferase reporter gene assay", "format": "cell-based", "procedure,_shortened": "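HaCaT-GLI1-Luc cells (exogenous GLI1 under tetracycline control, T-REx) seeded at 2 × 10^5 per well. Compounds added after 12 h tetracycline induction, at 0.05% DMSO. GLI-dependent luciferase activity and cell viability read at the same time. n = 3, SD.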"}, "[4]": {"test": "Cytotoxicity against mouse C3H10T1/2 cells after 24 hrs by fluorimetric microculture cytotoxicity assay", "format": "cell-based", "settings": "C3H 10T1/2, 24 h", "procedure,_shortened": "(§2)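 Cells plated at 1 × 10^4 per well in RPMI + 10% FBS and preincubated 24 h at 37 °C. Medium then replaced with fresh medium containing a range of compound concentrations at 0.05% DMSO. After 24 h exposure, proliferation measured by fluorometric microculture cytotoxicity assay (FMCA). n = 3, SD; IC50 reported.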"}, "HaCaT [5]": {"system": "HaCaT", "test": "Inhibition of Hh/GLI1-mediated Bcl2 protein expression in human HaCaT cells expressing T-Rex system after 24 hrs by Western blot", "format": "cell-based", "procedure,_shortened": "(§3)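 HaCaT cells carrying tetracycline-inducible exogenous GLI1 plated at 2 × 10^6 per 10 cm dish for 12 h at 37 °C, then induced with 1 µg/mL tetracycline for 12 h. Medium removed and compounds added at various concentrations for 24 h. Lysates in Tris/NaCl/deoxycholate/EDTA buffer with protease inhibitor run on 5% and 12.5% SDS-PAGE. Immunoblot for PTCH, BCL-2 and GLI1 with ECL detection.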"}, "PANC-1 [6]": {"system": "PANC-1", "test": "Cytotoxicity against human PANC1 cells after 24 hrs by fluorimetric microculture cytotoxicity assay", "format": "functional, cell-based", "settings": "PANC-1, 24 h", "procedure,_shortened": "as §2"}, "PANC-1 [7]": {"system": "PANC-1", "test": "Inhibition of Hh/GLI1-mediated PTCH protein expression in human PANC1 cells after 24 hrs by Western blot", "format": "cell-based", "procedure,_shortened": "(§4)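 PANC1 cells treated with compounds at various concentrations for 24 h. Lysates run on SDS-PAGE, transferred to PVDF and blocked 1 h in TBST with 5% milk. Primary antibodies (PTCH, BCL-2) 1 h at room temperature, secondary 1 h, then ECL detection. Same procedure as for the HaCaT blots.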"}, "PANC-1 [8]": {"system": "PANC-1", "test": "Inhibition of Hh/GLI1-mediated PTCH mRNA expression in human PANC1 cells at 2 and 4 uM after 24 hrs by RT-PCR"}, "PANC-1 [9]": {"system": "PANC-1", "test": "Inhibition of Hh/GLI1-mediated Bcl2 protein expression in human PANC1 cells after 24 hrs by Western blot", "format": "cell-based", "procedure,_shortened": "as §4"}, "DU-145": {"system": "DU-145", "test": "Cytotoxicity against human DU145 cells after 24 hrs by fluorimetric microculture cytotoxicity assay", "format": "functional, cell-based", "settings": "DU-145, 24 h", "procedure,_shortened": "as §2"}, "HaCaT [10]": {"system": "HaCaT", "test": "Inhibition of Hh/GLI1-mediated PTCH protein expression in human HaCaT cells expressing T-Rex system after 24 hrs by Western blot", "format": "cell-based", "procedure,_shortened": "as §3"}, "PANC-1 [11]": {"system": "PANC-1", "test": "Inhibition of Hh/GLI1-mediated PTCH mRNA expression in human PANC1 cells at 4 uM after 24 hrs by RT-PCR", "format": "cell-based", "procedure,_shortened": "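Ptch mRNA from treated and untreated PANC1 cells reverse-transcribed with a two-step qRT-PCR kit. Real-time PCR: 50 °C 2 min, 95 °C 2 min, then 40 cycles of 95 °C 15 s and 60 °C 30 s. Compared with an untreated control; cyclopamine included as positive control.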"}}, "note": "pIC50: −log10 of the molar value. The source made the active and inactive calls. The calls are words filed in the database; no cut-off is given here.", "data": [{"smiles": "CC1=C2C[C@H]3[C@@H](CC=C4C[C@@H](O)CC[C@@]43C)[C@@H]2CC[C@]12O[C@@H]1C[C@H](C)CN[C@H]1[C@H]2C", "values": [{"measurement": "inhibition", "setting": "PANC-1 [1]", "result": "Active"}, {"measurement": "inhibition", "setting": "PANC-1 [2]", "result": "Active"}]}, {"smiles": "COC(=O)[C@]1(C)CCC[C@]2(C)c3cc4occc4c(C)c3C[C@@H](OC(C)=O)[C@@H]12", "note": "[TAEPEENIN D]", "values": [{"measurement": "pIC50", "setting": "[3]", "result": 5.80}, {"measurement": "pIC50", "setting": "[4]", "result": "< 4.00"}, {"measurement": "inhibition", "setting": "HaCaT [5]", "result": "Dose-dependent effect"}, {"measurement": "pIC50", "setting": "PANC-1 [6]", "result": 5.49}, {"measurement": "inhibition", "setting": "PANC-1 [7]", "result": "Dose-dependent effect"}, {"measurement": "inhibition", "setting": "PANC-1 [8]", "result": "Active"}, {"measurement": "inhibition", "setting": "PANC-1 [9]", "result": "Dose-dependent effect"}, {"measurement": "pIC50", "setting": "DU-145", "result": 5.47}, {"measurement": "inhibition", "setting": "HaCaT [10]", "result": "Dose-dependent effect"}, {"measurement": "inhibition", "setting": "PANC-1 [11]", "result": "Active"}]}, {"smiles": "CC1=C(C)[C@@]2(C)CCCC(C)(C)[C@@H]2CC1", "values": [{"measurement": "pIC50", "setting": "[3]", "result": 4.87}, {"measurement": "pIC50", "setting": "[4]", "result": "< 4.00"}, {"measurement": "inhibition", "setting": "HaCaT [5]", "result": "Dose-dependent effect"}, {"measurement": "pIC50", "setting": "PANC-1 [6]", "result": 4.82}, {"measurement": "inhibition", "setting": "PANC-1 [7]", "result": "Dose-dependent effect"}, {"measurement": "inhibition", "setting": "PANC-1 [9]", "result": "Dose-dependent effect"}, {"measurement": "pIC50", "setting": "DU-145", "result": 4.63}, {"measurement": "inhibition", "setting": "HaCaT [10]", "result": "Dose-dependent effect"}]}]}
